Measurements published in ChEMBL document CHEMBL2401665, “Design, synthesis and biological studies of novel tubulin inhibitors” (Bioorg Med Chem Lett, 2013).

Each molecule was assayed on MDA-MB-231 (assay: Cytotoxicity against hormone-independent human MDA-MB-231 cells assessed as growth inhibition by MTS assay).
Type: functional, cell-based
Method in brief: (§1)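 Cells seeded at 2,500 per well and exposed to a range of compound concentrations. Read-out is the MTS assay […]. IC50 is the mean of 3 independent experiments, each run in triplicate.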

Point of comparison: `COc1ccc2c(c1)NC(=O)/C2=C/c1cc(OC)c(OC)c(OC)c1`, IC50 0.88 nM. Against it:
- COc1ccc2c(c1)[nH]c(=O)n2Cc1cc(OC)c(OC)c(OC)c1 — 60-fold higher, 52.8 nM
- COc1ccc2c(c1)n(C)c(=O)n2Cc1cc(OC)c(OC)c(OC)c1 — 3400-fold higher, 3030 nM
- COc1ccc2c(c1)[nH]c(=O)n2C(=O)c1cc(OC)c(OC)c(OC)c1 — 120-fold higher, 108 nM
- COc1ccc2c(c1)oc(=O)n2Cc1cc(OC)c(OC)c(OC)c1 — 5100-fold higher, 4520 nM
- COc1ccc2c(c1)oc(=O)n2C(=O)c1cc(OC)c(OC)c(OC)c1 — higher, > 20000 nM
- COc1ccc2c(c1)C(=O)C(=O)N2Cc1cc(OC)c(OC)c(OC)c1 — 1100-fold higher, 935 nM
- COc1ccc2c(c1)CC(=O)N2Cc1cc(OC)c(OC)c(OC)c1 — 220-fold higher, 193 nM

These molecules were tested against Tubulin (Sus scrofa, UniProt P02554+P02550) (assay: Inhibition of porcine brain tubulin polymerization).

Point of comparison: `COc1ccc2c(c1)[nH]c(=O)n2Cc1cc(OC)c(OC)c(OC)c1`, IC50 16400 nM. Against it:
- COc1ccc2c(c1)[nH]c(=O)n2C(=O)c1cc(OC)c(OC)c(OC)c1 — within 1.5-fold, 19140 nM
- COc1ccc2c(c1)CC(=O)N2Cc1cc(OC)c(OC)c(OC)c1 — 1.9-fold higher, 31200 nM

Molecule `COc1ccc2c(c1)n(C)c(=O)n2Cc1cc(OC)c(OC)c(OC)c1` has an IC50 greater than 40000 nM.
With `COc1ccc2c(c1)oc(=O)n2Cc1cc(OC)c(OC)c(OC)c1` the IC50 was greater than 40000 nM.
In the case of `COc1ccc2c(c1)C(=O)C(=O)N2Cc1cc(OC)c(OC)c(OC)c1`, the IC50 is reported as “ND(Insoluble)”.

Each molecule was assayed on PC-3 (assay: Cytotoxicity against hormone-independent human PC3 cells assessed as growth inhibition by MTS assay).
Type: functional, cell-based
Method in brief: as §1

Point of comparison: `COc1ccc2c(c1)[nH]c(=O)n2Cc1cc(OC)c(OC)c(OC)c1`, IC50 44.2 nM. Against it:
- COc1ccc2c(c1)n(C)c(=O)n2Cc1cc(OC)c(OC)c(OC)c1 — 13-fold higher, 555 nM
- COc1ccc2c(c1)[nH]c(=O)n2C(=O)c1cc(OC)c(OC)c(OC)c1 — 2.9-fold higher, 126 nM
- COc1ccc2c(c1)oc(=O)n2Cc1cc(OC)c(OC)c(OC)c1 — 100-fold higher, 4490 nM
- COc1ccc2c(c1)oc(=O)n2C(=O)c1cc(OC)c(OC)c(OC)c1 — higher, > 20000 nM
- COc1ccc2c(c1)C(=O)C(=O)N2Cc1cc(OC)c(OC)c(OC)c1 — 7.2-fold higher, 318 nM
- COc1ccc2c(c1)CC(=O)N2Cc1cc(OC)c(OC)c(OC)c1 — 3.7-fold higher, 165 nM
